{"source": "ChEMBL document CHEMBL5537213", "about": "“Cytotoxicity of phosphoramidate, bis-amidate and cycloSal prodrug metabolites against tumour and normal cells” (RSC Med Chem, 2024)", "key": {"Astrocyte [1]": {"tested_on": "Astrocyte", "test": "Cytotoxicity against mouse astrocyte cells assessed as reduction in cell index at 128 uM incubated for 72 hrs by xCELLigence real time cell analyser method relative to control", "type": "toxicity, cell-based", "design": "scale not given: the % may be the effect or the level left", "in_short": "(§1)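 Real-time impedance: cells seeded on E16 plates (BxPC3 5 × 10^3/well; GL261-Luc and primary astrocytes 3 × 10^3/well), treated after 24 h in DMEM/10% FBS with 0.1% DMSO final. Cell index read hourly for 72 h and normalised to control (100% viability). At least three independent experiments, duplicates each; mean ± S.D.; ANOVA with Dunnett's test.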"}, "Astrocyte [2]": {"tested_on": "Astrocyte", "test": "Cytotoxicity against mouse astrocyte cells assessed as reduction in cell viability at 128 uM incubated for 72 hrs by CyQUANT assay", "type": "toxicity, cell-based", "in_short": "(§2)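 BxPC3 (5 × 10^3/well) or primary astrocytes (3 × 10^3/well) were dosed 24 h after plating, in supplemented DMEM with 0.1% DMSO final, for 72 h. Stained 1 h at 37 °C with CyQUANT Direct nucleic acid stain plus background suppressor in HBSS. Whole-well fluorescence imaged (Ex 488/Em 520 nm) and normalised to control. ≥3 experiments, ≥4 replicates.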"}, "BXPC-3 [3]": {"tested_on": "BXPC-3", "test": "Cytotoxicity against human BXPC-3 cells assessed as reduction in cell viability at 128 uM incubated for 72 hrs by CyQUANT assay", "type": "functional, cell-based", "in_short": "as §2"}, "GL261 [4]": {"tested_on": "GL261", "test": "Antiproliferative activity against mouse GL261 cells transfected with luciferase gene assessed as reduction in cell index at 128 uM incubated for 72 hrs by xCELLigence real time cell analyser method", "type": "functional, cell-based", "in_short": "as §1"}, "GL261 [5]": {"tested_on": "GL261", "test": "Antiproliferative activity against mouse GL261 cells transfected with luciferase gene assessed as reduction in ATP release at 128 uM incubated for 72 hrs in presence of D-luciferin by luminescence based SpectraMax M5 microplate reader analysis", "type": "functional", "in_short": "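Luciferase-expressing GL261 cells were seeded at 3 × 10^3/well, then dosed 24 h later for 72 h in supplemented DMEM with 0.1% DMSO final. Medium was replaced with D-luciferin (150 µg/mL in complete medium) for 15 min at 37 °C, and luminescence was read on a plate reader and normalised to control. ≥3 experiments, ≥4 replicates.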"}, "BXPC-3 [6]": {"tested_on": "BXPC-3", "test": "Antiproliferative activity against human BXPC-3 cells assessed as reduction in cell index at 128 uM incubated for 72 hrs by xCELLigence real time cell analyser method", "type": "functional, cell-based", "in_short": "as §1"}, "GL261 [7]": {"tested_on": "GL261", "test": "Induction of apoptosis in mouse GL261 cells transfected with luciferase gene assessed as increase in caspase 3/7 activation at 128 uM incubated for 72 hrs by laser scanning imaging analysis", "type": "functional, cell-based", "in_short": "(§3)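 BxPC3 (5 × 10^3/well) or GL261-Luc (3 × 10^3/well) were dosed 24 h after seeding for 72 h (0.1% DMSO final). CellEvent caspase-3/7 reagent was added for 1 h at 37 °C and whole-well fluorescence imaged (Ex 488/Em 520 nm). Cells were then fixed, permeabilised, blocked and stained with CellTag 700 (Ex 685/Em 720 nm) for cell number. Signal per cell is given as fold over control. ≥3 experiments, ≥4 replicates.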"}, "BXPC-3 [8]": {"tested_on": "BXPC-3", "test": "Induction of apoptosis in human BXPC-3 cells assessed as increase in caspase 3/7 activation at 128 uM incubated for 72 hrs by laser scanning imaging analysis", "type": "functional, cell-based", "in_short": "as §3"}, "BXPC-3 [9]": {"tested_on": "BXPC-3", "test": "Induction of apoptosis in human BXPC-3 cells assessed as fold increase in caspase 3/7 activation at 128 uM incubated for 72 hrs by laser scanning imaging analysis", "type": "functional", "in_short": "as §3"}, "BXPC-3 [10]": {"tested_on": "BXPC-3", "test": "Cytotoxicity against human BXPC-3 cells assessed as reduction in cell viability at 128 uM incubated for 72 hrs by CyQUANT assay relative to control", "type": "functional", "in_short": "as §2"}, "Astrocyte [11]": {"tested_on": "Astrocyte", "test": "Cytotoxicity against mouse astrocyte cells assessed as reduction in cell index at 128 uM measured after 4 hrs by xCELLigence real time cell analyser method", "type": "toxicity, cell-based", "in_short": "as §1"}, "GL261 [12]": {"tested_on": "GL261", "test": "Induction of apoptosis in mouse GL261 cells transfected with luciferase gene assessed as fold increase in caspase 3/7 activation at 128 uM incubated for 72 hrs by laser scanning imaging analysis", "type": "functional", "in_short": "(§4)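 BxPC3 (5 × 10^3/well) or GL261-Luc (3 × 10^3/well) exposed 24 h post-plating for 72 h, 0.1% DMSO final. CellEvent caspase-3/7 green reagent 1 h at 37 °C; whole-well fluorescence imaged (Ex 488/Em 520 nm). Cells then fixed, permeabilised, blocked and stained with CellTag 700 (Ex 685/Em 720 nm); caspase signal normalised to cell number, expressed as fold over control. At least three experiments, at least four replicates each.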"}, "BXPC-3 [13]": {"tested_on": "BXPC-3", "test": "Antiproliferative activity against human BXPC-3 cells assessed as reduction in cell index at 128 uM incubated for 72 hrs by xCELLigence real time cell analyser method relative to control", "type": "functional", "design": "scale not given: the % may be the effect or the level left", "in_short": "as §1"}, "BXPC-3 [14]": {"tested_on": "BXPC-3", "test": "Antiproliferative activity against human BXPC-3 cells assessed as reduction in cell index at 256 uM incubated for 72 hrs by xCELLigence real time cell analyser method", "type": "functional, cell-based", "in_short": "(§5)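 Cells seeded on E16 xCELLigence plates (BxPC3 5 × 10^3/well; GL261-Luc and primary astrocytes 3 × 10^3/well), treated after 24 h in supplemented DMEM with 0.1% DMSO final. Impedance cell index read hourly for 72 h, normalised to control (100% viability). At least three independent experiments, two replicates each; ANOVA with Dunnett's test.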"}, "GL261 [15]": {"tested_on": "GL261", "test": "Induction of apoptosis in mouse GL261 cells transfected with luciferase gene assessed as increase in caspase 3/7 activation at 256 uM incubated for 72 hrs by laser scanning imaging analysis", "type": "functional, cell-based", "in_short": "as §4"}, "GL261 [16]": {"tested_on": "GL261", "test": "Antiproliferative activity against mouse GL261 cells transfected with luciferase gene assessed as reduction in ATP release at 256 uM incubated for 72 hrs in presence of D-luciferin by luminescence based SpectraMax M5 microplate reader analysis", "type": "functional, cell-based", "in_short": "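Luciferase-expressing GL261-Luc seeded at 3 × 10^3/well in DMEM with 10% FBS; 24 h later exposed to compounds with 0.1% DMSO final for 72 h. Medium replaced by D-luciferin 150 μg mL-1 in complete medium, 15 min at 37 °C; luminescence read on plate reader, normalised to control. At least three experiments, at least four replicates each.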"}, "GL261 [17]": {"tested_on": "GL261", "test": "Antiproliferative activity against mouse GL261 cells transfected with luciferase gene assessed as reduction in cell index at 256 uM incubated for 72 hrs by xCELLigence real time cell analyser method", "type": "functional, cell-based", "in_short": "as §5"}, "BXPC-3 [18]": {"tested_on": "BXPC-3", "test": "Cytotoxicity against human BXPC-3 cells assessed as reduction in cell viability at 256 uM incubated for 72 hrs by CyQUANT assay", "type": "functional, cell-based", "in_short": "(§6)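 BxPC3 (5 × 10^3/well) or primary C57BL/6 male mouse astrocytes (>90% GFAP-positive; 3 × 10^3/well) treated 24 h after plating for 72 h, 0.1% DMSO final. Stained 1 h at 37 °C with CyQUANT Direct nucleic acid stain plus background suppressor in HBSS; whole-well fluorescence imaged (Ex 488/Em 520 nm), normalised to control. At least three experiments, at least four replicates each.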"}, "Astrocyte [19]": {"tested_on": "Astrocyte", "test": "Cytotoxicity against mouse astrocyte cells assessed as reduction in cell viability at 256 uM incubated for 72 hrs by CyQUANT assay", "type": "toxicity, cell-based", "in_short": "as §6"}, "Astrocyte [20]": {"tested_on": "Astrocyte", "test": "Cytotoxicity against mouse astrocyte cells assessed as reduction in cell index at 256 uM incubated for 72 hrs by xCELLigence real time cell analyser method relative to control", "type": "toxicity, cell-based", "design": "scale not given: the % may be the effect or the level left", "in_short": "as §5"}, "BXPC-3 [21]": {"tested_on": "BXPC-3", "test": "Induction of apoptosis in human BXPC-3 cells assessed as increase in caspase 3/7 activation at 256 uM incubated for 72 hrs by laser scanning imaging analysis", "type": "functional, cell-based", "in_short": "as §4"}}, "note": "The source made the active and inactive calls. The calls are words filed in the database; no cut-off is given here."}
{"smiles": "OCc1ccccc1O", "note": "[SALICYL ALCOHOL]", "values": [{"measurement": "Activity", "setting": "Astrocyte [1]", "result": 11, "unit": "%"}, {"measurement": "Activity", "setting": "Astrocyte [2]", "result": 22, "unit": "%"}, {"measurement": "Activity", "setting": "BXPC-3 [3]", "result": "inactive"}, {"measurement": "Activity", "setting": "GL261 [4]", "result": "inactive"}, {"measurement": "Activity", "setting": "GL261 [5]", "result": "inactive"}, {"measurement": "Activity", "setting": "BXPC-3 [6]", "result": "inactive"}, {"measurement": "Activity", "setting": "GL261 [7]", "result": "inactive"}, {"measurement": "Activity", "setting": "BXPC-3 [8]", "result": "inactive"}]}
{"smiles": "Oc1ccccc1", "note": "[PHENOL]", "values": [{"measurement": "Activity", "setting": "Astrocyte [1]", "result": 11, "unit": "%"}, {"measurement": "Activity", "setting": "Astrocyte [2]", "result": 8, "unit": "%"}, {"measurement": "Activity", "setting": "BXPC-3 [3]", "result": "inactive"}, {"measurement": "Activity", "setting": "GL261 [4]", "result": "inactive"}, {"measurement": "Activity", "setting": "GL261 [5]", "result": "inactive"}, {"measurement": "Activity", "setting": "BXPC-3 [6]", "result": "inactive"}, {"measurement": "Activity", "setting": "GL261 [7]", "result": "inactive"}, {"measurement": "Activity", "setting": "BXPC-3 [8]", "result": "inactive"}]}
{"smiles": "Oc1cccc2ccccc12", "note": "[1-NAPHTHOL]", "values": [{"measurement": "fold change (FC)", "setting": "BXPC-3 [9]", "result": 2.2}, {"measurement": "Activity", "setting": "Astrocyte [2]", "result": 29, "unit": "%"}, {"measurement": "Activity", "setting": "BXPC-3 [10]", "result": 53, "unit": "%"}, {"measurement": "Activity", "setting": "Astrocyte [11]", "result": "Toxic"}, {"measurement": "Activity", "setting": "GL261 [5]", "result": 53, "unit": "%"}, {"measurement": "fold change (FC)", "setting": "GL261 [12]", "result": 2}, {"measurement": "Activity", "setting": "BXPC-3 [13]", "result": 51, "unit": "%"}]}
{"smiles": "Oc1ccc2ccccc2c1", "note": "[BETANAPHTHOL]", "values": [{"measurement": "Activity", "setting": "Astrocyte [1]", "result": 46, "unit": "%"}, {"measurement": "fold change (FC)", "setting": "BXPC-3 [9]", "result": 8.1}, {"measurement": "Activity", "setting": "Astrocyte [2]", "result": 29, "unit": "%"}, {"measurement": "Activity", "setting": "BXPC-3 [10]", "result": 90, "unit": "%"}, {"measurement": "Activity", "setting": "Astrocyte [11]", "result": "Toxic"}, {"measurement": "Activity", "setting": "GL261 [5]", "result": 39, "unit": "%"}, {"measurement": "Activity", "setting": "BXPC-3 [13]", "result": 94, "unit": "%"}]}
{"smiles": "C[C@H](N)C(=O)OCc1ccccc1", "values": [{"measurement": "Activity", "setting": "BXPC-3 [14]", "result": "inactive"}, {"measurement": "Activity", "setting": "GL261 [15]", "result": "inactive"}, {"measurement": "Activity", "setting": "GL261 [16]", "result": "inactive"}, {"measurement": "Activity", "setting": "GL261 [17]", "result": "inactive"}, {"measurement": "Activity", "setting": "BXPC-3 [18]", "result": "inactive"}, {"measurement": "Activity", "setting": "Astrocyte [19]", "result": 8, "unit": "%"}, {"measurement": "Activity", "setting": "Astrocyte [20]", "result": 11, "unit": "%"}, {"measurement": "Activity", "setting": "BXPC-3 [21]", "result": "inactive"}]}
{"smiles": "CC(C)OC(=O)[C@H](C)N", "values": [{"measurement": "Activity", "setting": "BXPC-3 [14]", "result": "inactive"}, {"measurement": "Activity", "setting": "GL261 [15]", "result": "inactive"}, {"measurement": "Activity", "setting": "GL261 [16]", "result": "inactive"}, {"measurement": "Activity", "setting": "GL261 [17]", "result": "inactive"}, {"measurement": "Activity", "setting": "BXPC-3 [18]", "result": "inactive"}, {"measurement": "Activity", "setting": "Astrocyte [19]", "result": 12, "unit": "%"}, {"measurement": "Activity", "setting": "Astrocyte [20]", "result": 11, "unit": "%"}, {"measurement": "Activity", "setting": "BXPC-3 [21]", "result": "inactive"}]}
